Measurements reported in ChEMBL document CHEMBL3734675, “Synthesis, antimycobacterial and antibacterial activity of fluoroquinolone derivatives containing an 3-alkoxyimino-4-(cyclopropylanimo)methylpyrrolidine moiety” (2015).
Values after ≈ are worked out from the molar mass of the structure shown.

How the values were obtained:
Format in all cases: functional
Enterococcus faecium [1] = experiment: Antibacterial activity against Enterococcus faecium 14-5 after 18 to 24 hrs by two-fold serial dilution method
In short: (§1)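 Twofold serial dilution in agar media against Gram-positive and Gram-negative strains. Plates incubated at 35 °C for 18–24 h. MIC read as the lowest compound concentration giving complete inhibition of bacterial growth.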

Staphylococcus aureus [2] = experiment: Antibacterial activity against methicillin-sensitive Staphylococcus aureus 14-1 after 18 to 24 hrs by two-fold serial dilution method; in short: as §1
Klebsiella pneumoniae [3] = experiment: Antibacterial activity against Klebsiella pneumoniae 14-3 after 18 to 24 hrs by two-fold serial dilution method; in short: as §1
Escherichia coli [4] = experiment: Antibacterial activity against Escherichia coli 14-2 after 18 to 24 hrs by two-fold serial dilution method; in short: as §1
Escherichia coli [5] = experiment: Antibacterial activity against extended-spectrum beta-lactamase producing Escherichia coli 14-2 after 18 to 24 hrs by two-fold serial dilution method; in short: as §1
Escherichia coli [6] = experiment: Antibacterial activity against extended-spectrum beta-lactamase producing Escherichia coli 14-1 after 18 to 24 hrs by two-fold serial dilution method; in short: as §1
Klebsiella pneumoniae [7] = experiment: Antibacterial activity against Klebsiella pneumoniae 14-2 after 18 to 24 hrs by two-fold serial dilution method; in short: as §1
Pseudomonas aeruginosa [8] = experiment: Antibacterial activity against Pseudomonas aeruginosa ATCC 27853 after 18 to 24 hrs by two-fold serial dilution method; in short: as §1
Klebsiella pneumoniae [9] = experiment: Antibacterial activity against extended-spectrum beta-lactamase producing Klebsiella pneumoniae 14-19 after 18 to 24 hrs by two-fold serial dilution method; in short: as §1
Klebsiella pneumoniae [10] = experiment: Antibacterial activity against extended-spectrum beta-lactamase producing Klebsiella pneumoniae 14-17 after 18 to 24 hrs by two-fold serial dilution method; in short: as §1
Staphylococcus aureus [11] = experiment: Antibacterial activity against methicillin-sensitive Staphylococcus aureus 14-3 after 18 to 24 hrs by two-fold serial dilution method; in short: as §1
Streptococcus pneumoniae = experiment: Antibacterial activity against methicillin-resistant Streptococcus pneumoniae ATCC 19615 after 18 to 24 hrs by two-fold serial dilution method
In short: (§2)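 Agar media, standard twofold serial dilution. MIC is the lowest concentration giving complete inhibition of bacterial growth after incubation at 35 °C for 18–24 h. Ciprofloxacin and levofloxacin were run as comparators.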

Pseudomonas aeruginosa [12] = experiment: Antibacterial activity against Pseudomonas aeruginosa 14-14 after 18 to 24 hrs by two-fold serial dilution method; in short: as §1
Pseudomonas aeruginosa [13] = experiment: Antibacterial activity against Pseudomonas aeruginosa 14-15 after 18 to 24 hrs by two-fold serial dilution method; in short: as §1
Klebsiella pneumoniae [14] = experiment: Antibacterial activity against Klebsiella pneumoniae 14-4 after 18 to 24 hrs by two-fold serial dilution method; in short: as §1
Klebsiella pneumoniae [15] = experiment: Antibacterial activity against extended-spectrum beta-lactamase producing Klebsiella pneumoniae 14-18 after 18 to 24 hrs by two-fold serial dilution method; in short: as §1
Enterococcus faecalis [16] = experiment: Antibacterial activity against Enterococcus faecalis 14-1 after 18 to 24 hrs by two-fold serial dilution method; in short: as §1
Escherichia coli [17] = experiment: Antibacterial activity against Escherichia coli 14-1 after 18 to 24 hrs by two-fold serial dilution method; in short: as §1
[18] = tested on: Staphylococcus epidermidis; experiment: Antibacterial activity against methicillin-resistant Staphylococcus epidermidis 14-22 after 18 to 24 hrs by two-fold serial dilution method; in short: as §2
Pseudomonas aeruginosa [19] = experiment: Antibacterial activity against Pseudomonas aeruginosa 14-16 after 18 to 24 hrs by two-fold serial dilution method; in short: as §1
[20] = tested on: Staphylococcus epidermidis; experiment: Antibacterial activity against methicillin-sensitive Staphylococcus epidermidis 14-2 after 18 to 24 hrs by two-fold serial dilution method; in short: as §1
Staphylococcus aureus [21] = experiment: Antibacterial activity against Staphylococcus aureus CMCC 26003 after 18 to 24 hrs by two-fold serial dilution method; in short: as §1
[22] = tested on: Staphylococcus epidermidis; experiment: Antibacterial activity against methicillin-resistant Staphylococcus epidermidis 14-21 after 18 to 24 hrs by two-fold serial dilution method; in short: as §2
Klebsiella pneumoniae [23] = experiment: Antibacterial activity against Klebsiella pneumoniae 14-1 after 18 to 24 hrs by two-fold serial dilution method; in short: as §1
Staphylococcus aureus [24] = experiment: Antibacterial activity against methicillin-sensitive Staphylococcus aureus 14-4 after 18 to 24 hrs by two-fold serial dilution method; in short: as §1
[25] = tested on: Staphylococcus epidermidis; experiment: Antibacterial activity against methicillin-resistant Staphylococcus epidermidis 14-37 after 18 to 24 hrs by two-fold serial dilution method; in short: as §2
Staphylococcus aureus [26] = experiment: Antibacterial activity against methicillin-resistant Staphylococcus aureus 14-4 after 18 to 24 hrs by two-fold serial dilution method; in short: as §2
[27] = tested on: Staphylococcus epidermidis; experiment: Antibacterial activity against methicillin-resistant Staphylococcus epidermidis 14-39 after 18 to 24 hrs by two-fold serial dilution method; in short: as §2
Escherichia coli [28] = experiment: Antibacterial activity against Escherichia coli ATCC 25922 after 18 to 24 hrs by two-fold serial dilution method; in short: as §1
Pseudomonas aeruginosa [29] = experiment: Antibacterial activity against Pseudomonas aeruginosa 14-9 after 18 to 24 hrs by two-fold serial dilution method; in short: as §1
Enterococcus faecalis [30] = experiment: Antibacterial activity against Enterococcus faecalis 14-2 after 18 to 24 hrs by two-fold serial dilution method; in short: as §1
Staphylococcus aureus [31] = experiment: Antibacterial activity against methicillin-resistant Staphylococcus aureus 14-5 after 18 to 24 hrs by two-fold serial dilution method; in short: as §2
[32] = tested on: Mycobacterium tuberculosis; experiment: Antimycobacterial activity against Mycobacterium tuberculosis H37Rv ATCC 27294 incubated for 7 days by microplate Alamar Blue assay; settings: H37Rv ATCC 27294, 168 h
In short: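 Fluorescence read-out. MIC is the lowest concentration that reduces fluorescence by at least 90% relative to the mean of replicate bacterium-only controls. Isoniazid and rifampicin were included as reference drugs.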

Enterococcus faecium [33] = experiment: Antibacterial activity against Enterococcus faecium 14-2 after 18 to 24 hrs by two-fold serial dilution method; in short: as §1
Enterococcus faecium [34] = experiment: Antibacterial activity against Enterococcus faecium 14-6 after 18 to 24 hrs by two-fold serial dilution method; in short: as §1

Compound | MIC (Enterococcus faecium [1]) | MIC (Staphylococcus aureus [2]) | MIC (Klebsiella pneumoniae [3]) | MIC (Escherichia coli [4]) | MIC (Escherichia coli [5]) | MIC (Escherichia coli [6]) | MIC (Klebsiella pneumoniae [7]) | MIC (Pseudomonas aeruginosa [8]) | MIC (Klebsiella pneumoniae [9]) | MIC (Klebsiella pneumoniae [10]) | MIC (Staphylococcus aureus [11]) | MIC (Streptococcus pneumoniae) | MIC (Pseudomonas aeruginosa [12]) | MIC (Pseudomonas aeruginosa [13]) | MIC (Klebsiella pneumoniae [14]) | MIC (Klebsiella pneumoniae [15]) | MIC (Enterococcus faecalis [16]) | MIC (Escherichia coli [17]) | MIC [18] | MIC (Pseudomonas aeruginosa [19]) | also measured
CO/N=C1/CN(c2nc3c(cc2F)c(=O)c(C(=O)O)cn3-c2nc(N)c(F)cc2F)CC1CNC1CC1 (stereo not given) | 16 mg/L (≈ 30.9 µM) | 16 mg/L (≈ 30.9 µM) | > 128 mg/L | > 128 mg/L | > 128 mg/L | 16 mg/L (≈ 30.9 µM) | 32 mg/L (≈ 61.8 µM) | 16 mg/L (≈ 30.9 µM) | 64 mg/L (≈ 124 µM) | 64 mg/L (≈ 124 µM) | 16 mg/L (≈ 30.9 µM) | 32 mg/L (≈ 61.8 µM) | 128 mg/L (≈ 247 µM) | 128 mg/L (≈ 247 µM) | > 128 mg/L | 64 mg/L (≈ 124 µM) | 16 mg/L (≈ 30.9 µM) | > 128 mg/L | 32 mg/L (≈ 61.8 µM) | 64 mg/L (≈ 124 µM) | MIC [20]: 128 mg/L (≈ 247 µM); MIC (Staphylococcus aureus [21]): 0.25 mg/L (≈ 0.483 µM); MIC [22]: 64 mg/L (≈ 124 µM); MIC (Klebsiella pneumoniae [23]): 32 mg/L (≈ 61.8 µM); MIC (Staphylococcus aureus [24]): 16 mg/L (≈ 30.9 µM); MIC [25]: 64 mg/L (≈ 124 µM); MIC (Staphylococcus aureus [26]): 64 mg/L (≈ 124 µM); MIC [27]: 16 mg/L (≈ 30.9 µM); MIC (Escherichia coli [28]): 4 mg/L (≈ 7.73 µM); MIC (Pseudomonas aeruginosa [29]): 32 mg/L (≈ 61.8 µM); MIC (Enterococcus faecalis [30]): 4 mg/L (≈ 7.73 µM); MIC (Staphylococcus aureus [31]): 16 mg/L (≈ 30.9 µM); MIC90 [32]: 24.3 mg/L (≈ 46.9 µM); MIC (Enterococcus faecium [33]): 32 mg/L (≈ 61.8 µM); MIC (Enterococcus faecium [34]): 32 mg/L (≈ 61.8 µM)
CCO/N=C1/CN(c2nc3c(cc2F)c(=O)c(C(=O)O)cn3-c2nc(N)c(F)cc2F)CC1(C)CNC1CC1 (stereo not given) | 128 mg/L (≈ 235 µM) | 32 mg/L (≈ 58.7 µM) | > 128 mg/L | 128 mg/L (≈ 235 µM) | > 128 mg/L | 64 mg/L (≈ 117 µM) | > 128 mg/L | 128 mg/L (≈ 235 µM) | > 128 mg/L | > 128 mg/L | 16 mg/L (≈ 29.3 µM) | 16 mg/L (≈ 29.3 µM) | 128 mg/L (≈ 235 µM) | 128 mg/L (≈ 235 µM) | > 128 mg/L | > 128 mg/L | 64 mg/L (≈ 117 µM) | > 128 mg/L | 128 mg/L (≈ 235 µM) | > 128 mg/L | MIC [20]: 128 mg/L (≈ 235 µM); MIC (Staphylococcus aureus [21]): 0.5 mg/L (≈ 0.917 µM); MIC [22]: 64 mg/L (≈ 117 µM); MIC (Klebsiella pneumoniae [23]): > 128 mg/L; MIC (Staphylococcus aureus [24]): 4 mg/L (≈ 7.33 µM); MIC [25]: 128 mg/L (≈ 235 µM); MIC (Staphylococcus aureus [26]): 64 mg/L (≈ 117 µM); MIC [27]: 64 mg/L (≈ 117 µM); MIC (Escherichia coli [28]): 32 mg/L (≈ 58.7 µM); MIC (Pseudomonas aeruginosa [29]): 64 mg/L (≈ 117 µM); MIC (Enterococcus faecalis [30]): 8 mg/L (≈ 14.7 µM); MIC (Staphylococcus aureus [31]): 64 mg/L (≈ 117 µM); MIC90 [32]: 27.7 mg/L (≈ 50.9 µM); MIC (Enterococcus faecium [33]): 128 mg/L (≈ 235 µM); MIC (Enterococcus faecium [34]): 64 mg/L (≈ 117 µM)
